According to ChEMBL document CHEMBL1671657, “MurF inhibitors with antibacterial activity: effect on muropeptide levels” (Antimicrob Agents Chemother, 2009):
≈ marks a conversion by molar mass, not a printed value. Calls of active or inactive are those of the source. No cut-off for these calls is given here. Bridge positions count the residues as written; N and C are the ends. Square brackets hold non-standard residues; d marks the D form. Peptide text beside a SMILES is read from it. Dab = NCC[C@H](N)C(=O)O

Columns and labels:
Staphylococcus aureus [1] = assay: Antimicrobial activity against methicillin-resistant Staphylococcus aureus OC2878 by broth microdilution method; type: functional
Procedure, shortened: (§1)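 CLSI broth microdilution MIC; strains from the sponsor's in-house collection.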

Enterococcus faecium = assay: Antimicrobial activity against Enterococcus faecium OC3312 by broth microdilution method; type: functional
Procedure, shortened: (§2)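 MICs by CLSI broth microdilution. Where polymyxin B nonapeptide was included, it was present at 2 μg/ml alongside the test compound.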

Escherichia coli [2] = assay: Antimicrobial activity against Escherichia coli OC2605 by broth microdilution method; type: functional; procedure, shortened: as §1
Staphylococcus aureus [3] = assay: Antimicrobial activity against Staphylococcus aureus ATCC 29213 by broth microdilution method; type: functional; procedure, shortened: as §2
Escherichia coli [4] = assay: Antimicrobial activity against Escherichia coli OC9040 by broth microdilution method; type: functional; procedure, shortened: as §2
Staphylococcus aureus [5] = assay: Antimicrobial activity against Staphylococcus aureus OC4172 by broth microdilution method; type: functional; procedure, shortened: as §2
Enterococcus faecalis = assay: Antimicrobial activity against Enterococcus faecalis ATCC 29212 by broth microdilution method; type: functional; procedure, shortened: as §2
Escherichia coli [6] = assay: Antimicrobial activity against Escherichia coli ATCC 25922 by broth microdilution method; type: functional; procedure, shortened: as §2
Escherichia coli [7] = assay: Antimicrobial activity against LPS-deffective Escherichia coli OC2530 by broth microdilution method; type: functional; procedure, shortened: as §2
Staphylococcus aureus [8] = assay: Antimicrobial activity against methicillin-resistant Staphylococcus aureus OC3726 by broth microdilution method; type: functional; procedure, shortened: as §1
Staphylococcus aureus [9] = assay: Inhibition of Staphylococcus aureus ATCC 29213 MurF assessed as UDP-MurNAc-pentapeptide product level at 2 times MIC by HPLC (reference value: 1 mAU)
Procedure, shortened: (§3)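 After 30 min, muropeptides were extracted and quantified by HPLC peak area, normalized to the control. The HPLC detection limit was 12 mAU. Results are representative of two independent experiments.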

Staphylococcus aureus [10] = assay: Inhibition of Staphylococcus aureus ATCC 29213 MurF assessed as UDP-MurNAc-pentapeptide product level at 4 times MIC by HPLC (reference value: 1 mAU); procedure, shortened: as §3
[11] = Inhibition of Escherichia coli MurF
Staphylococcus aureus [12] = assay: Inhibition of Staphylococcus aureus ATCC 29213 MurF assessed as UDP-MurNAc-tripeptide substrate level at 2 times MIC by HPLC (reference value: 1 mAU); procedure, shortened: as §3
Staphylococcus aureus [13] = assay: Bacteriostatic activity against Staphylococcus aureus ATCC 29213 at 2 times MIC; type: functional, organism-based
Staphylococcus aureus [14] = assay: Inhibition of Staphylococcus aureus ATCC 29213 MurF assessed as UDP-MurNAc-tripeptide substrate level at 4 times MIC by HPLC (reference value: 1 mAU); procedure, shortened: as §3
Staphylococcus aureus [15] = assay: Inhibition of Staphylococcus aureus ATCC 29213 MurF assessed as UDP-MurNAc-tripeptide substrate level at MIC by HPLC (reference value: 1 mAU); procedure, shortened: as §3
Staphylococcus aureus [16] = assay: Inhibition of Staphylococcus aureus ATCC 29213 MurF assessed as UDP-MurNAc-pentapeptide product level at MIC by HPLC ([…])
Staphylococcus aureus [17] = assay: Antimicrobial activity against Staphylococcus aureus ATCC 29213 assessed as growth inhibition; type: functional, organism-based
Staphylococcus aureus [18] = assay: Antimicrobial activity against Staphylococcus aureus ATCC 29213 assessed as cell lysis; type: functional, organism-based

| SMILES | MIC (Staphylococcus aureus [1]) [µg/mL] | MIC (Enterococcus faecium) [µg/mL] | MIC (Escherichia coli [2]) [µg/mL] | MIC (Staphylococcus aureus [3]) [µg/mL] | MIC (Escherichia coli [4]) [µg/mL] | MIC (Staphylococcus aureus [5]) [µg/mL] | MIC (Enterococcus faecalis) [µg/mL] | MIC (Escherichia coli [6]) [µg/mL] | MIC (Escherichia coli [7]) [µg/mL] | MIC (Staphylococcus aureus [8]) [µg/mL] | Activity (fold of control) (Staphylococcus aureus [9]) | Activity (fold of control) (Staphylococcus aureus [10]) | IC50 [11] [µM] | Activity (fold of control) (Staphylococcus aureus [12]) | Activity (Staphylococcus aureus [13]) | Activity (fold of control) (Staphylococcus aureus [14]) | Activity (fold of control) (Staphylococcus aureus [15]) | Activity (fold of control) (Staphylococcus aureus [16]) | inhibition (Staphylococcus aureus [17]) | Activity (Staphylococcus aureus [18]) |
| --- | --- | --- | --- | --- | --- | --- | --- | --- | --- | --- | --- | --- | --- | --- | --- | --- | --- | --- | --- | --- |
| CC(C)C[C@@H]1NC(=O)[C@@H](Cc2ccccc2)NC(=O)[C@H](CCN)NC(=O)[C@@H](NC(=O)[C@H](CCN)NC(=O)[C@@H](N)[C@@H](C)O)CCNC(=O)[C@H]([C@@H](C)O)NC(=O)[C@H](CCN)NC(=O)[C@H](CCN)NC1=O [POLYMYXIN B NONAPEPTIDE] (H-T[Dab][Dab][Dab][dF]L[Dab][Dab]T; lactam 3-C) | > 64 | > 64 | 32 (≈ 33.2 µM) | > 64 | 64 (≈ 66.4 µM) | > 64 | > 64 | 64 (≈ 66.4 µM) | 16 (≈ 16.6 µM) | > 64 |  |  |  |  |  |  |  |  |  |  |
| COc1ccc2nc(OC)c([C@@H](c3ccccc3)[C@](O)(CCc3ccccc3)CCN(C)C)cc2c1 | 8 (≈ 16.5 µM) | 8 (≈ 16.5 µM) | > 32 | 8 (≈ 16.5 µM) | > 32 | 8 (≈ 16.5 µM) | 8 (≈ 16.5 µM) | > 32 | 8 (≈ 16.5 µM) | 8 (≈ 16.5 µM) | 0.34 | 0.21 | 29 | > 38 | Active | > 67 | > 10 | 0.6 | Dose-dependent effect | inactive |
